# Results pooled from the literature.
# Compare with care: the assays were run in different laboratories.
# Target: Receptor tyrosine-protein kinase erbB-2 (ERBB2, Homo sapiens, UniProt P04626)
Structure (SMILES),test,conditions,remaining binding
CNC(=O)[C@@H]1CC[C@@H](n2c(-c3ccc4cnccc4c3)nc3ccc(C(=O)NCc4cccc(C(N)=O)c4)cc32)C1,"binding, competition with immobilised ligand",1 µM,100%
Nc1ncc2c(n1)-c1c([nH]c3ccc(C#CC4CC4)cc13)CCCC2,"binding, competition with immobilised ligand",1 µM,91%
O=C(Nc1cnc(Oc2ccc(F)cc2)nc1)N1CCc2ncccc2[C@@H]1c1ccc(F)cc1,"cell-free assay, competition with immobilised ligand",1 µM,80%
C[C@@H]1CCN(c2nccc(-c3cnn4ncccc34)n2)C1,binding,1 µM,90%
O=C(NCCCN1CCOCC1)c1ccc(Nc2nccc(-c3cc4ccccc4s3)n2)cc1,"binding, competition with immobilised ligand",1 µM,93%
CC(C)(C)c1ccc(-c2nc(CBr)nn2-c2cccc(O)c2)cc1,"cell-free assay, competition with immobilised ligand",10 µM,84%
COc1cccc(CNC(=O)c2nc3scc(COCc4ccc(C(=O)O)cc4)c3c(=O)[nH]2)c1,"cell-free assay, competition with immobilised ligand",1 µM,97.2%
C[C@@H]1CN(c2ccc3ncc(-c4ccc5[nH]nc(C6CC6)c5c4)n3n2)C[C@H](C)O1,"binding, competition with immobilised ligand",50 nM,87%
O=C(c1ccc(Nc2ncc(Cl)c(-c3cc4ccccc4s3)n2)cc1)N1CCC(N2CCCC2)CC1,"binding, competition with immobilised ligand",1 µM,100%
C[C@@H](c1ccc(-n2cnc3c(N)ncnc32)cc1)N1CCc2nn(C)c(Cc3ccccc3)c2C1=O,"binding, competition with immobilised ligand",0.1 µM,81%
c1cncc(-c2cccc(Nc3nccc(NC4CCCCC4)n3)c2)c1,"binding, competition with immobilised ligand",10 µM,51%
N[C@@H]1CCN(c2nccc(-c3cnn4ncccc34)n2)C1,binding,1 µM,100%
COc1cc(-c2cn(C3CCc4c(F)cccc4N(CC(F)(F)F)C3=O)nn2)ccc1-n1cnc(C)c1 (stereo not drawn),"cell-free assay, competition with immobilised ligand",1 µM,100%
CCN1CCN(Cc2ccc(C(=O)Nc3ccc(C)c(Oc4ccc5c(c4)CC(=O)N5)c3)cc2C(F)(F)F)CC1,"binding, competition with immobilised ligand",1 µM,80%
O=C(Nc1cccnn1)N1CC(C/C=C/c2cncc(Oc3ccc(C(F)(F)F)cn3)n2)C1,"cell-free assay, competition with immobilised ligand",1 µM,83%
O=C(NCC1CCOCC1)c1n[nH]cc1NC(=O)c1c(F)cccc1F,"binding, competition with immobilised ligand",1 µM,90%
CNC(=O)Nc1ccc2c(c1)[C@@]1(CC2)OC(=O)N(CC(=O)N(Cc2ccc(F)cc2)[C@@H](C)C(F)(F)F)C1=O,"cell-free assay, competition with immobilised ligand",1 µM,98%
c1cnn2ncc(-c3ccnc(N4CCC45COC5)n3)c2c1,binding,1 µM,86%
COc1cnc(Nc2cccc(S(N)(=O)=O)c2)nc1N1CCN(c2ccccc2)C(=O)C1,"binding, competition with immobilised ligand",1 µM,100%
CC(=O)c1c(NS(C)(=O)=O)c2cc(-c3ccc(Cl)cc3)c(-c3ccc(Cl)cc3Cl)nc2n(C)c1=O,"cell-free assay, competition with immobilised ligand",1 µM,100%
CN(C)c1ncc(F)c(-c2cnn3ncccc23)n1,binding,1 µM,98%
O=C(Nc1ccc(Oc2ccc(F)cc2)cc1)N1CCc2ncccc2[C@H]1c1ccc(F)cc1,"cell-free assay, competition with immobilised ligand",1 µM,100%
CN(c1nccc(-c2cnn3ncccc23)n1)C1CC1,binding,1 µM,85%
Cc1cnc(Nc2ccc(C(=O)N3CCC(N4CCCC4)CC3)cc2)nc1-c1cc2ccccc2s1,"binding, competition with immobilised ligand",1 µM,64%
